Reference: article PMC4371170 (Learning & Memory, 2015)

Assays:
C57BL/6J mice [1] = assay type: in vivo; settings: 10 mg/kg IP after extinction training
In short: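 Adult male C57BL/6J mice, 8–12 wk, group-housed 1 wk at 24°C on a 12-h light–dark cycle with food and water ad libitum, tested in the light phase. At 48 h after fear conditioning, three CS trials in a novel Context B (Plexiglas over shock bars, red light, 1% ammonium hydroxide) were averaged to assign groups (n = 12/group) matched for freezing. Extinction training followed 24 h later. Retention tests of 15 CS trials were run 24 and 48 h later, with freezing to the CS scored automatically.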

[2] = system: other HDACs besides HDAC1, HDAC2, HDAC3, and HDAC10; assay: HDAC inhibitory potency against all 11 HDAC enzymes, remaining enzymes; assay type: biochemical; settings: serial dilution starting at 20 μM
C57BL/6J mice [3] = assay: Extinction retention tests after drug without extinction training; assay type: in vivo; settings: 10 mg/kg IP without extinction training
lysine 8 on H4 = settings: site regulated by HDAC3; ref Malvaez et al. 2013; cited from earlier work
[4] = system: global histone H4 acetylation; assay: Immunocytochemistry of global histone H4 acetylation in BLA and dentate gyrus; assay type: in vivo, mice; settings: 10 mg/kg IP, 1 h after administration, qualitative
In short: (§1)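 Mice received vehicle or test compound at 10 mg/kg IP (n = 2/group). They were perfused 1 h after dosing and brain tissue was processed for immunocytochemistry. Global acetyl-H3 or acetyl-H4 immunofluorescence was imaged with DAPI counterstain in the basolateral amygdala and hippocampal dentate gyrus. Assessment was qualitative, from photomicrographs of colocalization.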

C57BL/6J mice [5] = assay: Open-field test; assay type: in vivo; settings: 10 mg/kg IP
[6] = system: global histone H3 acetylation; assay: Immunocytochemistry of global histone H3 acetylation in BLA and dentate gyrus; assay type: in vivo, mice; settings: 10 mg/kg IP, 1 h after administration, qualitative
In short: as §1

[7] = 10 mg/kg IP, mouse
HAT activity = settings: ref Nair et al. 2001; cited from earlier work

SMILES | effect on consolidation of cued fear extinction (C57BL/6J mice [1]) | inhibition of any other HDACs [2] | nonspecific effect on extinction retention (C57BL/6J mice [3]) | acetylation of lysine 8 on H4 (lysine 8 on H4) | global H4 acetylation in the BLA [4] | global acetylation of histone H4 in the dentate gyrus [4] | effect of drug on time spent in the center (C57BL/6J mice [5]; F(2,23) = 0.22, NS) | effect of drug on distance traveled (C57BL/6J mice [5]; F(2,23) = 1.06, NS) | global acetylation of histone H3 in the BLA ([6]; compared with vehicle) | global acetylation of histone H3 in the dentate gyrus [6] | brain penetrance compared with RGFP963 [7] | crossing of the blood brain barrier [7] | time of maximum brain concentration post-drug administration [7] [min] | effect on HAT activity (HAT activity)
Nc1cc(F)ccc1NC(=O)/C=C/c1cnn(C/C=C/c2ccccc2)c1 [RGFP966] | no effect | did not inhibit | does not nonspecifically enhance extinction retention | enhance acetylation | Neither RGFP966 nor RGFP963 appear to alter | seem to decrease | No significant effect | No significant effect | seems to increase | seem to decrease | lower brain penetrance | able to cross the blood brain barrier | 15 | 
CC(/C=C/C(=O)NO)=C\[C@@H](C)C(=O)c1ccc(N(C)C)cc1 [trichostatin A] |  |  |  |  |  |  |  |  |  |  |  |  |  | inhibition of HAT activity
